The record followed here is ChEMBL document CHEMBL3826882, “Discovery of 1-((2R,4aR,6R,7R,7aR)-2-Isopropoxy-2-oxidodihydro-4H,6H-spiro[furo[3,2-d][1,3,2]dioxaphosphinine-7,2'-oxetan]-6-yl)pyrimidine-2,4(1H,3H)-dione (JNJ-54257099), a 3'-5'-Cyclic Phosphate Ester Prodrug of 2'-Deoxy-2'-Spirooxetane Uridine Triphosphate Useful for HCV Inhibition” (J Med Chem, 2016).

The nature of series [1]: Ratio of AUC (0 to last) in mouse liver to AUC (0 to last) in mouse plasma. The series is classed as ADME. Put shortly:
(§1)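 Single oral dose of 50 mg/kg in 20% HP-β-cyclodextrin. Prodrug and triphosphate measured in plasma and liver over time (tlast 6–30 h). Half-life, Cmax, tmax and AUC0-last derived; liver/plasma ratio taken from AUC0-last. Prodrug data pooled from two independent studies.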

Series [2] deals with Hepatocyte. The experiment in a line: Prodrug conversion in human primary hepatocytes assessed as 2'-deoxy-2'-spirooxetane uridine triphosphate formation measured at 48 to 96 hrs by LC-MS/MS analysis. The series is classed as ADME, cell-based. Put shortly:
(§2)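 Hepatocyte primary cultures followed over time for triphosphate formation in cell lysates: rat and mouse up to 24 h, human up to 96 h.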

Series [3] has as its system Liver. Put plainly: AUC (0 to infinity) in mouse liver assessed as 2'-deoxy-2'-spirooxetane uridine triphosphate at 50 mg/kg, po. The series is classed as ADME, organism-based. Set-up: dose 50 mg/kg, time infinity, route oral. The following applies: in vivo. The gist of the method: (§3)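 Oral dose 50 mg/kg, formulated in 20% HP-β-cyclodextrin. Prodrug and triphosphate were measured in plasma and liver (ng/mL or ng/g). Parameters derived were Cmax, tmax, AUC0-last, AUC0-inf and t1/2. Some prodrug data come from two independent studies.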

Series [4] relates to Liver. Put plainly: Half life in mouse liver assessed as 2'-deoxy-2'-spirooxetane uridine triphosphate at 50 mg/kg, po. The format is ADME, organism-based. The following applies: in vivo. The gist of the method: as §1
The subject of series [5] is Hepatocyte. Put plainly: Prodrug conversion in human hepatocytes assessed as 2'-deoxy-2'-spirooxetane uridine triphosphate formation in presence of CYP3A4 inhibitor ketoconazole by LC-MS/MS analysis. The format is ADME, cell-based.
Series [6] has as its system Hepatitis C virus. Put plainly: Antiviral activity against HCV genotype 3a infected in homozygous cDNA-uPA chimeric SCID mouse bearing humanized hepatocytes assessed as reduction in HCV RNA level in serum administered through oral gavage once daily for 7 days by RT-PCR method. The format is functional, organism-based. The settings on record: Hepacivirus hominis, Hepatocyte. Put shortly:
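Male chimeric SCID cDNA-uPA+/+ mice with human hepatocyte liver (≥70% replacement by blood human albumin) and serum HCV RNA >1.0×10^6 copies/mL the week before dosing. Oral gavage for 7 days in 20% HP-β-CD, 50-200 mg/kg QD or BID. Serum sampled pre-dose on days 1, 2, 3, 5 and 7. Real-time PCR; mean change in log10 copies/mL, day 7 vs day 1 pre-dose.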

For series [7], the system named is Plasma. The experiment in a line: Tlast in dog plasma at 50 mg/kg, po. The format is ADME, organism-based, Canis lupus familiaris. The following applies: in vivo. The gist of the method:
(§4)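 Single oral dose of 50 mg/kg formulated in 20% HP-β-cyclodextrin. Prodrug and its triphosphate were measured in plasma and liver (ng/mL or ng/g) over time, and Cmax, tmax, AUC, tlast and t1/2 were derived. For some analytes, data from two independent studies are reported.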

In series [8] the test system is Hepatitis C virus. Put plainly: Antiviral activity against HCV genotype 1b infected in human HuH7 cells assessed as inhibition of viral replication after 3 days by luciferase reporter gene assay. The settings on record: Huh-7, 72 h. The format is functional, organism-based, Hepacivirus hominis. Put shortly:
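HCV 1b subgenomic luciferase replicon (Huh7-luc, clone ET, adaptive mutations E1202G, T1280I, K1846T). 2,500 cells were incubated with compound over a 9-point, 1/4 dilution series for 3 days. Replication was read as luciferase activity.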

The test system of series [9] is Liver. The experiment in a line: Cmax in rat liver assessed as 2'-deoxy-2'-spirooxetane uridine triphosphate at 50 mg/kg, po. The series is classed as ADME, organism-based. Set-up: dose 50 mg/kg, route oral. The settings on record: in vivo.
Series [10] is described as follows: Cytotoxicity against human HuH7-CMV-Luc cells assessed as reduction in cell proliferation after 3 days by 5-bromo-2'-deoxyuridine incorporation assay. The series is classed as cell-based, Huh-7. Put shortly:
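Huh7 cells at 1,500 cells/well, five serial compound dilutions in triplicate, 3 days of incubation. Proliferation was quantified as BrdU incorporation into DNA by ELISA.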

Series [11] is described as follows: AUC (0 to last) in dog plasma at 50 mg/kg, po. The series is classed as ADME, organism-based, Canis lupus familiaris. Set-up: dose 50 mg/kg, route oral, time 0 - last. Put shortly:
as §3

Series [12] has as its system Plasma. Put plainly: Tlast in mouse plasma at 50 mg/kg, po. The series is classed as ADME, organism-based. The settings on record: in vivo. The gist of the method: as §4
Series [13] is described as follows: Tmax in rat liver at 50 mg/kg, po. The format is ADME, organism-based. The gist of the method: as §4
Series [14] is described as follows: Stability in human HuH7 cells assessed as parent compound level at 100 uM incubated for 96 hrs by LC-MS analysis. The series is classed as ADME, cell-based. The following applies: huh-7, 96 h. The gist of the method: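 Huh-7 replicon-containing cells incubated 96h with prodrug at 100µM; cell lysates analysed by LC-MS for triphosphate and remaining unmetabolised prodrug.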

Series [15] concerns Liver. The experiment in a line: Tlast in rat liver assessed as 2'-deoxy-2'-spirooxetane uridine triphosphate at 50 mg/kg, po. The series is classed as ADME, organism-based. The settings on record: in vivo. The gist of the method: as §4
Series [16] concerns Hepatocyte. The experiment in a line: Drug level in human hepatocytes treated with JNJ-54257099 in presence of CYP2C8 and CYP2C9 inhibitor montelukast by LC-MS/MS analysis. The series is classed as ADME, cell-based.
Series [17] has as its system Hepatocyte. Put plainly: Prodrug conversion in rat primary hepatocytes assessed as 2'-deoxy-2'-spirooxetane uridine triphosphate formation measured at 2 hrs by LC-MS/MS analysis. The series is classed as ADME, cell-based. The gist of the method:
as §2

Series [18] is described as follows: Prodrug conversion in dog primary hepatocytes assessed as 2'-deoxy-2'-spirooxetane uridine triphosphate level per million cells at 62.5 uM after 4 hrs using radiolabelled compound by LC-MS/MS analysis. The series is classed as ADME, cell-based, Canis lupus familiaris, Hepatocyte. Put shortly: (§5)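 Study A: fresh primary hepatocyte cultures from mouse, rat, dog and human incubated with tritiated prodrug at 2 or 62.5 µM for 4 or 24 h. Triphosphate in cell lysates reported as pmol/million hepatocytes. Duplicate or single measurements.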

For series [19], the system named is Hepatocyte. The experiment in a line: Prodrug conversion in human primary hepatocytes assessed as 2'-deoxy-2'-spirooxetane uridine triphosphate level per million cells at 62.5 uM after 24 hrs using radiolabelled compound by LC-MS/MS analysis. The series is classed as ADME, cell-based. Put shortly:
as §5

Series [20] in a line: Drug metabolism in dog primary hepatocytes assessed as 1-[(4aR,6R,7R,7aR)-2-hydroxy-2-oxidodihydro-4H-spiro[furo[3,2-d][1,3,2]dioxaphosphinine-7,2'-oxetan]-6-yl]pyrimidine-2,4(1H,3H)-dione formation at 2 to 62.5 uM after 4 hrs using radiolabelled compound by LC-MS/MS analysis. The series is classed as ADME, cell-based, Canis lupus familiaris, Hepatocyte. Put shortly:
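Study A: primary cultured hepatocytes (mouse, rat, dog, human) incubated with 2 or 62.5 µM 5'-[3H]-labelled prodrug for 4 and 24 h. Cell lysates were analysed for triphosphate. Supernatants were protein-precipitated and profiled by HPLC with radioactivity detection. Cyclic monophosphate was also assessed by LC/MS/MS.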

The test system of series [21] is Hepatocyte. Put plainly: Prodrug conversion in rat primary hepatocytes assessed as 2'-deoxy-2'-spirooxetane uridine triphosphate level per million cells at 2 uM after 24 hrs using radiolabelled compound by LC-MS/MS analysis. The format is ADME, cell-based. The gist of the method: as §5
The test system of series [22] is Hepatocyte. The experiment in a line: Drug metabolism in human primary hepatocyte supernatant assessed as 1-[(4aR,6R,7R,7aR)-2-hydroxy-2-oxidodihydro-4H-spiro[furo[3,2-d][1,3,2]dioxaphosphinine-7,2'-oxetan]-6-yl]pyrimidine-2,4(1H,3H)-dione formation at 2 to 62.5 uM after 4 to 24 hrs using radiolabelled compound by HPLC analysis. The format is ADME, cell-based. The following applies: hepatocytes. The gist of the method: (§6)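 Fresh primary hepatocyte cultures incubated with tritiated prodrug (5'-[3H]) at 2 and 62.5 µM for 4 and 24 h. Supernatants taken after protein precipitation and profiled by HPLC with radioactivity detection. Cell lysates profiled for metabolites by radio-LC. Cyclic monophosphate also measured by LC/MS/MS.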

The nature of series [23]: Stability in dog primary hepatocytes assessed as parent compound level at 2 to 62.5 uM after 4 hrs using radiolabeled compound by LC-MS/MS analysis. The format is ADME, cell-based, Canis lupus familiaris, Hepatocyte. The gist of the method:
as §6

The subject of series [24] is Hepatocyte. Put plainly: Drug metabolism in rat primary hepatocytes assessed as 1-[(4aR,6R,7R,7aR)-2-hydroxy-2-oxidodihydro-4H-spiro[furo[3,2-d][1,3,2]dioxaphosphinine-7,2'-oxetan]-6-yl]pyrimidine-2,4(1H,3H)-dione formation at 2 to 62.5 uM after 24 hrs using radiolabelled compound by LC-MS/MS analysis. The format is ADME, cell-based. The gist of the method:
as §6

Series [25] has as its system Hepatocyte. Put plainly: Prodrug conversion in rat primary hepatocytes assessed as 2'-deoxy-2'-spirooxetane uridine triphosphate level per million cells at 62.5 uM after 4 hrs using radiolabelled compound by LC-MS/MS analysis. The format is ADME, cell-based. The gist of the method: as §5

Structures are written as SMILES.

For `CC(C)O[P@@]1(=O)OC[C@H]2O[C@@H](n3ccc(=O)[nH]c3=O)[C@@]3(CCO3)[C@@H]2O1`, the Kp in series [1] was 0.57. Moreover, the Drug metabolism entry in the series with Hepatocyte [2] is “metabolite_detected”; with Hepatocyte [5], “metabolite_notdetected”; with Hepatocyte [17], “metabolite_detected”. In the series with Liver [3], the AUC was 129396 ng·h/g. In addition, the t1/2 in the series on Liver [4] worked out at 3.9 h. The Activity entry in the series on Hepatitis C virus [6] is “Dose-dependent effect”. Moreover, the values for the Tlast in the series on Plasma [7], in the series on Plasma [12] and with Liver [15] were 24 h, 24 h and 30 h, respectively. In addition, the EC50 with Hepatitis C virus [8] is > 100 µM. The Cmax in the series on Liver [9] is recorded as 73500 ng/g. In series [10], the CC50 at 72 h was > 100 µM. The compound further registered an AUC(0-t) in series [11] of 25600 ng·h/mL. Further, the Tmax in series [13] came out at 1 h. Further, the Stability entry in series [14] is “Stable”. For the same compound, the Drug uptake entry in the series on Hepatocyte [16] is “Active”.

`[3H]C1O[P@](=O)(OC(C)C)O[C@@H]2[C@@H]1O[C@@H](n1ccc(=O)[nH]c1=O)[C@@]21CCO1` (stereo not given in full): the Drug metabolism in [18] is on record as 0.035 pmol; with Hepatocyte [19] it was 0.38 pmol; in [20], “metabolite_detected”; with Hepatocyte [21] it was 0.027 pmol; in the series with Hepatocyte [22], “metabolite_detected”; with Hepatocyte [24], “metabolite_detected”. In addition, the Drug metabolism in the series with Hepatocyte [25] amounted to 0.45 pmol. The Stability result in series [23] is “Stable”.
